Data from ChEMBL document CHEMBL1764997, “(Z)-3-butylidenephthalide from Ligusticum porteri , an α-glucosidase inhibitor” (J Nat Prod, 2011).
Active and inactive are the calls of the source. The calls are words filed in the database; no cut-off is given here.

Assays:
[1] = test system: Mus musculus; assay: Antihyperglycemic activity in ICR mouse assessed as change in blood glucose level at 10 mg/kg after 1.5 hrs by oral glucose tolerance test (RVb= 2.5 %); format: functional
[2] = test system: Mus musculus; assay: Antihyperglycemic activity in ICR mouse assessed as change in blood glucose level at 10 mg/kg after 0.5 hr by oral glucose tolerance test (RVb= 59 %); format: functional
[3] = test system: Mus musculus; assay: Antidiabetic activity in streptozotocin-induced diabetic ICR mouse assessed as change in blood glucose level at 10 mg/kg after 1.5 hrs by oral glucose tolerance test (RVb= 0.005 %); format: functional
[4] = test system: Mus musculus; assay: Antidiabetic activity in streptozotocin-induced diabetic ICR mouse assessed as change in blood glucose level at 10 mg/kg after 0.5 hr by oral glucose tolerance test (RVb= 51.9 %); format: functional
[5] = test system: Mus musculus; assay: Antidiabetic activity in streptozotocin-induced diabetic ICR mouse assessed as change in blood glucose level at 10 mg/kg after 2 hrs by oral glucose tolerance test (RVb= -12.9 %); format: functional
[6] = test system: Mus musculus; assay: Antihyperglycemic activity in ICR mouse assessed as change in blood glucose level at 10 mg/kg after 2 hrs by oral glucose tolerance test (RVb= -12 %); format: functional
[7] = test system: Mus musculus; assay: Antidiabetic activity in streptozotocin-induced diabetic ICR mouse assessed as change in blood glucose level at 10 mg/kg after 1 hr by oral glucose tolerance test (RVb= 10.3 %); format: functional
[8] = test system: Mus musculus; assay: Antihyperglycemic activity in ICR mouse assessed as change in blood glucose level at 10 mg/kg after 1 hr by oral glucose tolerance test (RVb= 1.5 %); format: functional
[9] = target: Alpha-glucosidase MAL62 (Saccharomyces cerevisiae) (UniProt P07265); assay: Inhibition of yeast alpha-glucosidase assessed as inhibition of p-nitrophenyl-alpha-D-glucopyranoside substrate hydrolysis after 35 mins by spectroscopy
[10] = test system: Mus musculus; assay: Antidiabetic activity in streptozotocin-induced diabetic ICR mouse assessed as change in blood glucose level at 5 mg/kg after 1.5 hrs by oral sucrose tolerance test (RVb= 6.1 %); format: functional
In short: (§1)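 NAD (40 mg/kg ip) then STZ (100 mg/kg ip, 15 min later) diabetic male ICR mice, glucose >140 mg/dL after 7 days. Animals fasted 12 h, dosed orally in 0.05% Tween 80/saline, and given oral sucrose 2 g/kg 30 min later.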

[11] = test system: Mus musculus; assay: Antidiabetic activity in streptozotocin-induced diabetic ICR mouse assessed as change in blood glucose level at 5 mg/kg after 0.5 hr by oral sucrose tolerance test (RVb= 56 %); format: functional; in short: as §1
[12] = test system: Mus musculus; assay: Antidiabetic activity in streptozotocin-induced diabetic ICR mouse assessed as change in blood glucose level at 5 mg/kg after 2 hrs by oral sucrose tolerance test (RVb= -4.3 %); format: functional; in short: as §1
[13] = species: Mus musculus; assay: Antidiabetic activity in streptozotocin-induced diabetic ICR mouse assessed as lowering of blood glucose level by oral sucrose tolerance test; format: functional, organism-based; in short: as §1
[14] = test system: Mus musculus; assay: Antidiabetic activity in streptozotocin-induced diabetic ICR mouse assessed as change in blood glucose level at 5 mg/kg after 1 hr by oral sucrose tolerance test (RVb= 11.4 %); format: functional; in short: as §1
[15] = test system: Mus musculus; assay: Antihyperglycemic activity in ICR mouse assessed as change in blood glucose level at 20 mg/kg after 0.5 hr by oral glucose tolerance test (RVb= 59 %); format: functional
[16] = test system: Mus musculus; assay: Antidiabetic activity in streptozotocin-induced diabetic ICR mouse assessed as change in blood glucose level at 31.2 mg/kg after 2 hrs by oral glucose tolerance test (RVb= -12.9 %); format: functional
[17] = test system: Mus musculus; assay: Antihyperglycemic activity in ICR mouse assessed as change in blood glucose level at 20 mg/kg after 2 hrs by oral glucose tolerance test (RVb= -12 %); format: functional
[18] = test system: Mus musculus; assay: Antidiabetic activity in streptozotocin-induced diabetic ICR mouse assessed as change in blood glucose level at 56.2 mg/kg after 0.5 hr by oral glucose tolerance test (RVb= 51.9 %); format: functional
[19] = test system: Mus musculus; assay: Antihyperglycemic activity in ICR mouse assessed as change in blood glucose level at 20 mg/kg after 1 hr by oral glucose tolerance test (RVb= 1.5 %); format: functional
[20] = test system: Mus musculus; assay: Antidiabetic activity in streptozotocin-induced diabetic ICR mouse assessed as change in blood glucose level at 31.2 mg/kg after 1.5 hrs by oral glucose tolerance test (RVb= 0.005 %); format: functional
[21] = test system: Mus musculus; assay: Antidiabetic activity in streptozotocin-induced diabetic ICR mouse assessed as change in blood glucose level at 31.2 mg/kg after 0.5 hr by oral glucose tolerance test (RVb= 51.9 %); format: functional
[22] = test system: Mus musculus; assay: Antidiabetic activity in streptozotocin-induced diabetic ICR mouse assessed as change in blood glucose level at 31.2 mg/kg after 1 hr by oral glucose tolerance test (RVb= 10.3 %); format: functional
[23] = species: Mus musculus; assay: Antidiabetic activity in streptozotocin-induced diabetic ICR mouse assessed as decrease in blood glucose levels by oral glucose tolerance test
[24] = test system: Mus musculus; assay: Antihyperglycemic activity in ICR mouse assessed as change in blood glucose level at 20 mg/kg after 1.5 hrs by oral glucose tolerance test (RVb= 2.5 %); format: functional
[25] = test system: Mus musculus; assay: Antidiabetic activity in streptozotocin-induced diabetic ICR mouse assessed as change in blood glucose level at 56.2 mg/kg after 1.5 hrs by oral glucose tolerance test (RVb= 0.005 %); format: functional
[26] = test system: Mus musculus; assay: Antidiabetic activity in streptozotocin-induced diabetic ICR mouse assessed as change in blood glucose level at 56.2 mg/kg after 2 hrs by oral glucose tolerance test (RVb= -12.9 %); format: functional
[27] = test system: Mus musculus; assay: Antidiabetic activity in streptozotocin-induced diabetic ICR mouse assessed as change in blood glucose level at 56.2 mg/kg after 1 hr by oral glucose tolerance test (RVb= 10.3 %); format: functional

Alpha-glucosidase MAL62 (Saccharomyces cerevisiae), sequence (P07265 whole entry): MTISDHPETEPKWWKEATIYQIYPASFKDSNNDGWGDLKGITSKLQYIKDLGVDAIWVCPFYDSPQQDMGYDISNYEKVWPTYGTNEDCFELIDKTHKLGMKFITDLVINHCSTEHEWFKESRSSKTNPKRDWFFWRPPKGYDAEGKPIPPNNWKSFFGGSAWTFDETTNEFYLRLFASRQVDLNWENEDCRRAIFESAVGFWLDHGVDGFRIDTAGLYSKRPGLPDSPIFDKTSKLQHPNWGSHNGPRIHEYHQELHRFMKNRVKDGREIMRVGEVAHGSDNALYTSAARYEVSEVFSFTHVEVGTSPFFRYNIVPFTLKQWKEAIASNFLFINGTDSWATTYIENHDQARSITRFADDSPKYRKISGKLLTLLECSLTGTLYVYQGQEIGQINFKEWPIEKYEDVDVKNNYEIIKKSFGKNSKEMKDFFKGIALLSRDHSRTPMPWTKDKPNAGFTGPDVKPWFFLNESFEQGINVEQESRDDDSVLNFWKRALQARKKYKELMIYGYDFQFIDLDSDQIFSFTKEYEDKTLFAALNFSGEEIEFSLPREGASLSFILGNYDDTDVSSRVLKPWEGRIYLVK

Compound | Activity [1] [%] | Activity [2] [%] | Activity [3] [%] | Activity [4] [%] | Activity [5] [%] | Activity [6] [%] | Activity [7] [%] | Activity [8] [%] | Activity [9] | other results
COc1ccc(Cl)cc1C(=O)NCCc1ccc(S(=O)(=O)NC(=O)NC2CCCCC2)cc1 [GLYBURIDE] | -69 | -42 | -10 | 42 | -21.5 | -68 | 3.8 | -65 | – | –
C=CCc1cc(OC)c2c(c1)OCO2 | – | – | – | – | – | – | – | – | inactive | –
C[C@H]1O[C@H](O[C@H]2[C@H](O)[C@@H](O)[C@@H](O[C@H]3[C@H](O)[C@@H](O)C(O)O[C@@H]3CO)O[C@@H]2CO)[C@H](O)[C@@H](O)[C@@H]1N[C@H]1C=C(CO)[C@@H](O)[C@H](O)[C@H]1O (some centres not stated) [ACARBOSE] | – | – | – | – | – | – | – | – | Dose-dependent effect | Activity [10]: 6.2%; Activity [11]: -0.4%; Activity [12]: 6.8%; Activity [13]: Active; Activity [14]: 0.5%
CCC/C=C1\OC(=O)C2=C1CCC=C2 [LIGUSTILIDE] | 7 | 42 | -19 | 13 | -15.6 | -8 | -14 | 25 | inactive | Activity [15]: 40%; Activity [16]: -10%; Activity [17]: -16%; Activity [18]: 25%; Activity [19]: 14%; Activity [20]: -12%; Activity [21]: 17%; Activity [22]: -6.3%; Activity [23]: Dose-dependent effect; Activity [24]: -3.5%; Activity [25]: 2.1%; Activity [26]: 6.5%; Activity [27]: 17.1%
